Laboratory results as given in ChEMBL document CHEMBL2331542, “Synthesis and in vitro antibacterial activity of quinolone/naphthyridone derivatives containing 3-alkoxyimino-4-(methyl)aminopiperidine scaffolds” (2013).
In brackets after ≈: the same amount, converted by molar mass.

test system: Staphylococcus aureus; experiment: Antibacterial activity against methicillin-sensitive Staphylococcus aureus isolate 12-6; assay type: functional
How it was run: (§1)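 MIC determined in vitro by a standard technique and defined as the lowest compound concentration giving complete inhibition of bacterial growth. The Gram-positive and Gram-negative panels were tested alongside gemifloxacin, levofloxacin and ciprofloxacin reference drugs.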

Compound | MIC [µg/mL]
CCO/N=C1\CN(c2c(F)cc3c(=O)c(C(=O)O)cn(C4CC4)c3c2OC)CCC1NC (stereo unspecified) | 0.25 (≈ 0.56 µM)

test system: Escherichia coli; experiment: Antibacterial activity against Escherichia coli isolate 12-1; assay type: functional; how it was run: as §1

Compound | MIC [µg/mL]
CCO/N=C1\CN(c2c(F)cc3c(=O)c(C(=O)O)cn(C4CC4)c3c2OC)CCC1NC (stereo unspecified) | 8 (≈ 17.9 µM)

test system: Streptococcus pneumoniae; experiment: Antibacterial activity against Streptococcus pneumoniae isolate 12-5; assay type: functional; how it was run: as §1

Compound | MIC [µg/mL]
CCO/N=C1\CN(c2c(F)cc3c(=O)c(C(=O)O)cn(C4CC4)c3c2OC)CCC1NC (stereo unspecified) | 1 (≈ 2.24 µM)

test system: Escherichia coli; experiment: Antibacterial activity against Escherichia coli isolate 12-4; assay type: functional; how it was run: as §1

Compound | MIC [µg/mL]
CCO/N=C1\CN(c2c(F)cc3c(=O)c(C(=O)O)cn(C4CC4)c3c2OC)CCC1NC (stereo unspecified) | > 128

test system: Klebsiella pneumoniae; experiment: Antibacterial activity against extended-spectrum beta-lactamase-producing Klebsiella pneumoniae isolate 12-2; assay type: functional; how it was run: as §1

Compound | MIC [µg/mL]
CCO/N=C1\CN(c2c(F)cc3c(=O)c(C(=O)O)cn(C4CC4)c3c2OC)CCC1NC (stereo unspecified) | 32 (≈ 71.7 µM)

test system: Staphylococcus epidermidis; experiment: Antibacterial activity against methicillin-sensitive Staphylococcus epidermidis isolate 12-2; assay type: functional; how it was run: as §1

Compound | MIC [µg/mL]
CCO/N=C1\CN(c2c(F)cc3c(=O)c(C(=O)O)cn(C4CC4)c3c2OC)CCC1NC (stereo unspecified) | 1 (≈ 2.24 µM)

test system: Staphylococcus aureus; experiment: Antibacterial activity against methicillin-resistant Staphylococcus aureus isolate 12-3; assay type: functional
How it was run: (§2)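 MIC determined in vitro by standard techniques, defined as the lowest compound concentration giving complete inhibition of bacterial growth. Gemifloxacin, levofloxacin and ciprofloxacin were tested alongside as reference drugs.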

Compound | MIC [µg/mL]
CCO/N=C1\CN(c2c(F)cc3c(=O)c(C(=O)O)cn(C4CC4)c3c2OC)CCC1NC (stereo unspecified) | 0.25 (≈ 0.56 µM)

test system: Staphylococcus aureus; experiment: Antibacterial activity against methicillin-sensitive Staphylococcus aureus isolate 12-7; assay type: functional; how it was run: as §1

Compound | MIC [µg/mL]
CCO/N=C1\CN(c2c(F)cc3c(=O)c(C(=O)O)cn(C4CC4)c3c2OC)CCC1NC (stereo unspecified) | 32 (≈ 71.7 µM)

test system: Klebsiella pneumoniae; experiment: Antibacterial activity against extended-spectrum beta-lactamase-producing Klebsiella pneumoniae isolate 12-4; assay type: functional; how it was run: as §1

Compound | MIC [µg/mL]
CCO/N=C1\CN(c2c(F)cc3c(=O)c(C(=O)O)cn(C4CC4)c3c2OC)CCC1NC (stereo unspecified) | > 128

test system: Streptococcus pneumoniae; experiment: Antibacterial activity against Streptococcus pneumoniae isolate 12-2; assay type: functional; how it was run: as §1

Compound | MIC [µg/mL]
CCO/N=C1\CN(c2c(F)cc3c(=O)c(C(=O)O)cn(C4CC4)c3c2OC)CCC1NC (stereo unspecified) | 0.25 (≈ 0.56 µM)

test system: Staphylococcus aureus; experiment: Antibacterial activity against methicillin-resistant Staphylococcus aureus isolate 12-15; assay type: functional; how it was run: as §2

Compound | MIC [µg/mL]
CCO/N=C1\CN(c2c(F)cc3c(=O)c(C(=O)O)cn(C4CC4)c3c2OC)CCC1NC (stereo unspecified) | 0.25 (≈ 0.56 µM)

test system: Staphylococcus epidermidis; experiment: Antibacterial activity against methicillin-sensitive Staphylococcus epidermidis isolate 12-3; assay type: functional; how it was run: as §1

Compound | MIC [µg/mL]
CCO/N=C1\CN(c2c(F)cc3c(=O)c(C(=O)O)cn(C4CC4)c3c2OC)CCC1NC (stereo unspecified) | 0.5 (≈ 1.12 µM)

test system: Staphylococcus aureus; experiment: Antibacterial activity against methicillin-resistant Staphylococcus aureus isolate 12-13; assay type: functional; how it was run: as §2

Compound | MIC [µg/mL]
CCO/N=C1\CN(c2c(F)cc3c(=O)c(C(=O)O)cn(C4CC4)c3c2OC)CCC1NC (stereo unspecified) | 0.25 (≈ 0.56 µM)

test system: Klebsiella pneumoniae; experiment: Antibacterial activity against extended-spectrum beta-lactamase-producing Klebsiella pneumoniae isolate 12-1; assay type: functional; how it was run: as §1

Compound | MIC [µg/mL]
CCO/N=C1\CN(c2c(F)cc3c(=O)c(C(=O)O)cn(C4CC4)c3c2OC)CCC1NC (stereo unspecified) | 32 (≈ 71.7 µM)

test system: Staphylococcus epidermidis; experiment: Antibacterial activity against methicillin-sensitive Staphylococcus epidermidis isolate 12-1; assay type: functional; how it was run: as §1

Compound | MIC [µg/mL]
CCO/N=C1\CN(c2c(F)cc3c(=O)c(C(=O)O)cn(C4CC4)c3c2OC)CCC1NC (stereo unspecified) | 0.5 (≈ 1.12 µM)

test system: Staphylococcus aureus; experiment: Antibacterial activity against methicillin-sensitive Staphylococcus aureus isolate 12-10; assay type: functional; how it was run: as §1

Compound | MIC [µg/mL]
CCO/N=C1\CN(c2c(F)cc3c(=O)c(C(=O)O)cn(C4CC4)c3c2OC)CCC1NC (stereo unspecified) | 0.125 (≈ 0.28 µM)

test system: Escherichia coli; experiment: Antibacterial activity against extended-spectrum beta-lactamase-producing Escherichia coli isolate 12-1; assay type: functional; how it was run: as §1

Compound | MIC [µg/mL]
CCO/N=C1\CN(c2c(F)cc3c(=O)c(C(=O)O)cn(C4CC4)c3c2OC)CCC1NC (stereo unspecified) | > 128

test system: Escherichia coli; experiment: Antibacterial activity against Escherichia coli ATCC 25922; assay type: functional; how it was run: as §1

Compound | MIC [µg/mL]
CCO/N=C1\CN(c2c(F)cc3c(=O)c(C(=O)O)cn(C4CC4)c3c2OC)CCC1NC (stereo unspecified) | 16 (≈ 35.8 µM)

test system: Staphylococcus epidermidis; experiment: Antibacterial activity against methicillin-resistant Staphylococcus epidermidis isolate 12-33; assay type: functional; how it was run: as §2

Compound | MIC [µg/mL]
CCO/N=C1\CN(c2c(F)cc3c(=O)c(C(=O)O)cn(C4CC4)c3c2OC)CCC1NC (stereo unspecified) | 1 (≈ 2.24 µM)

test system: Escherichia coli; experiment: Antibacterial activity against extended-spectrum beta-lactamase-producing Escherichia coli isolate 12-2; assay type: functional; how it was run: as §1

Compound | MIC [µg/mL]
CCO/N=C1\CN(c2c(F)cc3c(=O)c(C(=O)O)cn(C4CC4)c3c2OC)CCC1NC (stereo unspecified) | > 128

test system: Escherichia coli; experiment: Antibacterial activity against extended-spectrum beta-lactamase-producing Escherichia coli isolate 12-4; assay type: functional; how it was run: as §1

Compound | MIC [µg/mL]
CCO/N=C1\CN(c2c(F)cc3c(=O)c(C(=O)O)cn(C4CC4)c3c2OC)CCC1NC (stereo unspecified) | 32 (≈ 71.7 µM)

test system: Pseudomonas aeruginosa; experiment: Antibacterial activity against Pseudomonas aeruginosa isolate 12-2; assay type: functional; how it was run: as §1

Compound | MIC [µg/mL]
CCO/N=C1\CN(c2c(F)cc3c(=O)c(C(=O)O)cn(C4CC4)c3c2OC)CCC1NC (stereo unspecified) | 16 (≈ 35.8 µM)

test system: Klebsiella pneumoniae; experiment: Antibacterial activity against Klebsiella pneumoniae isolate 12-1; assay type: functional; how it was run: as §1

Compound | MIC [µg/mL]
CCO/N=C1\CN(c2c(F)cc3c(=O)c(C(=O)O)cn(C4CC4)c3c2OC)CCC1NC (stereo unspecified) | 4 (≈ 8.96 µM)

test system: Klebsiella pneumoniae; experiment: Antibacterial activity against Klebsiella pneumoniae isolate 12-2; assay type: functional; how it was run: as §1

Compound | MIC [µg/mL]
CCO/N=C1\CN(c2c(F)cc3c(=O)c(C(=O)O)cn(C4CC4)c3c2OC)CCC1NC (stereo unspecified) | 4 (≈ 8.96 µM)

test system: Klebsiella pneumoniae; experiment: Antibacterial activity against Klebsiella pneumoniae isolate 12-4; assay type: functional; how it was run: as §1

Compound | MIC [µg/mL]
CCO/N=C1\CN(c2c(F)cc3c(=O)c(C(=O)O)cn(C4CC4)c3c2OC)CCC1NC (stereo unspecified) | 2 (≈ 4.48 µM)

test system: Staphylococcus epidermidis; experiment: Antibacterial activity against methicillin-resistant Staphylococcus epidermidis isolate 12-35; assay type: functional; how it was run: as §2

Compound | MIC [µg/mL]
CCO/N=C1\CN(c2c(F)cc3c(=O)c(C(=O)O)cn(C4CC4)c3c2OC)CCC1NC (stereo unspecified) | 1 (≈ 2.24 µM)

test system: Pseudomonas aeruginosa; experiment: Antibacterial activity against Pseudomonas aeruginosa isolate 12-1; assay type: functional; how it was run: as §1

Compound | MIC [µg/mL]
CCO/N=C1\CN(c2c(F)cc3c(=O)c(C(=O)O)cn(C4CC4)c3c2OC)CCC1NC (stereo unspecified) | 16 (≈ 35.8 µM)

test system: Staphylococcus epidermidis; experiment: Antibacterial activity against methicillin-resistant Staphylococcus epidermidis isolate 12-5; assay type: functional; how it was run: as §2

Compound | MIC [µg/mL]
CCO/N=C1\CN(c2c(F)cc3c(=O)c(C(=O)O)cn(C4CC4)c3c2OC)CCC1NC (stereo unspecified) | 1 (≈ 2.24 µM)

test system: Escherichia coli; experiment: Antibacterial activity against Escherichia coli isolate 12-5; assay type: functional; how it was run: as §1

Compound | MIC [µg/mL]
CCO/N=C1\CN(c2c(F)cc3c(=O)c(C(=O)O)cn(C4CC4)c3c2OC)CCC1NC (stereo unspecified) | > 128

test system: Pseudomonas aeruginosa; experiment: Antibacterial activity against Pseudomonas aeruginosa ATCC 27853; assay type: functional; how it was run: as §1

Compound | MIC [µg/mL]
CCO/N=C1\CN(c2c(F)cc3c(=O)c(C(=O)O)cn(C4CC4)c3c2OC)CCC1NC (stereo unspecified) | 16 (≈ 35.8 µM)

test system: Staphylococcus aureus; experiment: Antibacterial activity against Staphylococcus aureus […]; assay type: functional; how it was run: as §1

Compound | MIC [µg/mL]
CCO/N=C1\CN(c2c(F)cc3c(=O)c(C(=O)O)cn(C4CC4)c3c2OC)CCC1NC (stereo unspecified) | 0.125 (≈ 0.28 µM)
